The values below come from ChEMBL document CHEMBL1128681, “Studies on the monoamine oxidase (MAO)-catalyzed oxidation of phenyl-substituted 1-methyl-4-phenoxy-1,2,3,6-tetrahydropyridine derivatives: factors contributing to MAO-A and MAO-B selectivity” (J Med Chem, 1995).

A short description of the assay: Selectivity coefficient as ratio of Kcat/Km for MAO-A and Kcat/Km for MAO-B. The procedure, abridged: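 Selectivity coefficient: MAO-A kcat/KM divided by MAO-B kcat/KM. Each value came from spectrophotometric initial-rate kinetics at 100–2000 μM substrate in 100 mM sodium phosphate pH 7.4, with 0.16 μM MAO-A or 0.08 μM MAO-B, and double-reciprocal plot analysis.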

In the case of `CN1CC=C(Oc2ccccc2Cl)CC1`, the Selectivity coefficient is 2.99. In the case of `Cc1ccc(OC2=CCN(C)CC2)cc1` it was 0.3; in that of `CN1CC=C(Oc2ccccc2-c2ccccc2)CC1`, 4.35. Consider `CN1CC=C(Oc2cccc(-c3ccccc3)c2)CC1`, for which the Selectivity coefficient came to 8.74. Under `CN1CC=C(Oc2cccc(Cl)c2)CC1` stands 5.99. Take `Cc1ccccc1OC1=CCN(C)CC1`: the Selectivity coefficient was 1.4. On to `CN1CC=C(Oc2ccccc2[N+](=O)[O-])CC1`, for which the Selectivity coefficient amounted to 1.7. Under `COc1ccccc1OC1=CCN(C)CC1` stands 1.01. As to `COc1cccc(OC2=CCN(C)CC2)c1`, the Selectivity coefficient came to 3.88.

Take `CN1CC=C(Oc2cccc([N+](=O)[O-])c2)CC1`: the Selectivity coefficient came out at 1.21. For `COc1ccc(OC2=CCN(C)CC2)cc1`, the Selectivity coefficient was 2.08. For the compound `CN1CC=C(c2ccccc2)CC1`, the Selectivity coefficient is 0.03. In the case of `CN1CC=C(Cc2ccccc2)CC1` it was 0.08; in that of `Cc1cccc(OC2=CCN(C)CC2)c1`, 1.16.

Take `CN1CC=C(Oc2ccccc2)CC1`: the Selectivity coefficient is 0.57. As to `CN1CC=C(Oc2ccc(Cl)cc2)CC1`, the Selectivity coefficient is 2.15. Under `CN1CC=C(Oc2ccc([N+](=O)[O-])cc2)CC1` stands 2.53; under `CN1CC=C(Oc2ccc(-c3ccccc3)cc2)CC1`, 4.71.
